One series has as its system Melan-a. Briefly: Inhibition of melanin formation in C57BL/6J mouse Melan-a cells. The format is functional, cell-based. An outline of the steps:
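Murine melan-a melanocytes (C57BL/6J origin) seeded at 2 × 10⁵ cells/ml, compounds added in triplicate; medium changed daily, 4 d culture. Cells lysed in 1 N NaOH, relative melanin read at 400 nm. IC50 from logarithmic concentration-inhibition curves, means of three experiments. Viability by crystal violet (0.1% in 10% ethanol, 5 min RT; extracted with 95% ethanol 10 min).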

Series [1] can be described thus: Cytotoxicity against C57BL/6J mouse Melan-a cells assessed as cell survival at 10 uM by modified crystal violet assay.
A further series has as its target T1, Tyrosinase (Agaricus bisporus, UniProt O42713).
T1 sequence (O42713 whole entry): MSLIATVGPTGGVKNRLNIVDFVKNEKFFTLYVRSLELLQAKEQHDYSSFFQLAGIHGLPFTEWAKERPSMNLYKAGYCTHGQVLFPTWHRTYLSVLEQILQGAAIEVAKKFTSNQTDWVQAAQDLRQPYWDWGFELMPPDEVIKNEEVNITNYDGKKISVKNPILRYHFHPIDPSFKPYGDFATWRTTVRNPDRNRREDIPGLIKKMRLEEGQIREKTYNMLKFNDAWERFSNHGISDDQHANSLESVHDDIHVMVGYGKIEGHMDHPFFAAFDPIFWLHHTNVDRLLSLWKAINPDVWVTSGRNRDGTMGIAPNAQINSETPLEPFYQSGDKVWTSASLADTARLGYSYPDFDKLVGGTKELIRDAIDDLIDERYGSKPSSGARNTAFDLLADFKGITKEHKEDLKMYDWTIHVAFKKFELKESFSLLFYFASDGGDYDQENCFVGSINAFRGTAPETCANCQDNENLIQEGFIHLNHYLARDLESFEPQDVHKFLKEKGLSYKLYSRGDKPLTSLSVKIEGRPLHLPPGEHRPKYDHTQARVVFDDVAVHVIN
The series is described as follows: Inhibition of mushroom tyrosinase activity after 20 mins. Summed up:
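Mushroom tyrosinase (2100 U/ml stock in 0.05 M phosphate pH 6.5) with 1.5 mM tyrosine stock in 0.1 M phosphate buffer pH 6.5; incubated 20 min at 37 °C, read on microplate reader. IC50 = concentration inhibiting 50% of enzyme activity, from logarithmic concentration-inhibition curves, mean of three experiments.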

Series [2] in a line: Cytotoxicity against C57BL/6J mouse Melan-a cells assessed as cell survival at 30 uM by modified crystal violet assay. As to conditions: read-out: Survival. The format is cell-based. Summed up: (§1)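 Murine melan-a melanocytes (from C57BL/6 J mice) seeded at 2 × 10⁵ cells/ml, compound added in triplicate; medium changed daily over 4 d culture. Viability by modified crystal violet: PBS wash, 0.1% crystal violet in 10% ethanol 5 min at room temperature, four distilled-water rinses, retained dye extracted with 95% ethanol 10 min at room temperature. Reported as % survival at the stated concentration.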

Series [3] in a line: Cytotoxicity against C57BL/6J mouse Melan-a cells assessed as cell survival at 50 uM by modified crystal violet assay. The format is cell-based. Conditions: read-out: Survival. Summed up: as §1
A short description of series [4]: Cytotoxicity against C57BL/6J mouse Melan-a cells assessed as cell survival at 20 uM by modified crystal violet assay. It is filed as cell-based. As to conditions: read-out: Survival. An outline of the steps:
as §1

Series [5] is described as follows: Cytotoxicity against C57BL/6J mouse Melan-a cells assessed as cell survival at 80 uM by modified crystal violet assay. As to conditions: read-out: Survival. It is filed as cell-based. An outline of the steps:
as §1

pIC50: −log10 of the molar value.

Usually pIC50 stands for the IC50 on a negative log10 scale, so that one unit is a factor of ten. A low value points to a high IC50.

With `Oc1ccc(O)cc1` [HYDROQUINONE], the values for the pIC50 in the series on Melan-a and at Tyrosinase were 5.40 and 5.01, respectively. The viability at 10 µM in series [1] was 87.3%.
For `O=C(NC12CC3CC(CC(C3)C1)C2)c1ccc(O)c(O)c1`, the figures for the pIC50 in the series on Melan-a and against Tyrosinase were 5.90 and under 3.70, respectively. Moreover, in series [2], the viability at 30 µM is 95.2%.
As to `O=C(NC12CC3CC(CC(C3)C1)C2)c1ccc(O)cc1O`, the pIC50 in the series with Melan-a was 4.47; against Tyrosinase it was under 3.70. Further, the viability at 50 µM in series [3] stood at 99.2%.
With `Oc1ccc(C23CC4CC(CC(C4)C2)C3)c(O)c1`, the pIC50 in the series with Melan-a was 5.05; against Tyrosinase, 6.05. The viability at 20 µM in series [4] is 91.7%.
For `O=C(NC12CC3CC(CC(C3)C1)C2)c1cc(O)ccc1O`, in that order: 5.01, under 3.70 and 99.1%.
Consider `O=C(NC12CC3CC(CC(C3)C1)C2)c1cc(O)cc(O)c1`, for which the pIC50 in the series on Melan-a was 4.90; against Tyrosinase, under 3.70. In series [2], the viability at 30 µM was found to be 91.3%.
Regarding `CCCCc1ccc(O)cc1O` [RUCINOL], the pIC50 in the series on Melan-a was 4.66; against Tyrosinase, 6.82. Also, the viability at 80 µM in series [5] was 98.2%.
For `O=C(NC12CC3CC(CC(C3)C1)C2)c1cccc(O)c1O`, the negative-log IC50 (pIC50) was 6.14 in the series with Melan-a and under 3.70 at Tyrosinase. In addition, in series [4], the viability at 20 µM amounted to 96.2%.

(Values after ChEMBL document CHEMBL1152877, “Studies on depigmenting activities of dihydroxyl benzamide derivatives containing adamantane moiety” (Bioorg Med Chem Lett, 2009).)
